# Source: PubChem (several laboratories)
# Only some compounds are listed: those with a hit (about 1.9% of all), similar ones and a draw of the others.
# XiGFP reactiv – X-chromosome reactivation activator. XiGFP mouse fibroblasts, % GFP-positive cells imaging, 3 d; cells co-treated with 5-aza-dC sensitizer; scaled so ellipticine positive control = 100%. 360,000 tested, 0.055% active. activation, % at 7.58 µM;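 active = mean normalized replicate activation at least 10% and every replicate at or above 10%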;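 note: 0% = median of on-plate neutral control wells and 100% = ellipticine 6 µM median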
#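 System: SV40-immortalized XiGFP fibroblast cells, line 68-5-11 / Incubation: 3-day compound exposure, then 15 min fixation at room temperature / Compound: single concentration per compound, delivered by pin transfer / Buffer or medium: DMEM plus 5-aza-dC sensitizer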
# ABHD5 PLIN5 PPI – blocks binding of human ABHD5 to perilipin-5; inhibition, % at 4 µM; 360,000 tested, 0.78% active; Q00G26+Q8WTS1; Split G. princeps luciferase complementation, luminescence, 4 h;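 active = inhibition above the mean inhibition across every tested compound plus 3 SD, cut at about 22% in these data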;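 note: 0% = DMSO only wells and the 100% control is not disclosed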
# NadD block – NadD (S. aureus) enzyme inhibition; purified NadD enzyme, colorimetric absorbance read-out; inhibition, % at 20 µM; 360,000 tested, 0.78% active; in the data active = inhibition above about 26%
# Rpn11 block – blocks the human proteasome subunit Rpn11. O00487. human 26S proteasome, Ub4-pepOG fluorescence polarization; 20S core pre-blocked with epoxomicin. inhibition, % at 20 µM. 360,000 tested, 0.59% active. AID 588493;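 active = inhibition at 20 µM, scaled to each plate's controls, above about 33%, limit read from the data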
# Rin1-Abl PPI inh – human Rin1-Abl interaction inhibition; P00519+Q13671; TR-FRET Rin1/Abl binding, biochemical; inhibition, % at 7.35 µM; 360,000 tested, 0.4% active; AID 588664; in the data active = inhibition above about 5%, passing the limit was not always enough
# ABHD5-PLIN5 conf – confirmation of human ABHD5-PLIN5 interaction inhibitors; 2,200 tested, 67% active; inhibition, % at 4 µM; biochemical ABHD5-PLIN5 interaction, luminescence; shares compounds with ABHD5 PLIN5 PPI; in the data active = inhibition above about 23%;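 note: 0% = DMSO vehicle wells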
# HNF4 split-luc – active in HNF4 split-luciferase counter-screen for ABHD5-PLIN5 inhibitors | shares compounds with ABHD5 PLIN5 PPI | HNF4 dimerization, luminescence, biochemical | inhibition, % at 4 µM | 2,200 tested, 77% active | AID 651674;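 active = mean inhibition across replicate wells exceeding the computed hit threshold, cut at about 13% in these data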;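 note: light from luciferase halves that rejoin when HNF4 fusion proteins dimerize; 0% = DMSO only wells and the 100% control is not given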
# * marks the source's active call; other numbers are inactive results; ? = inconclusive; . = not tested or not shown.
SMILES,XiGFP reactiv,ABHD5 PLIN5 PPI,NadD block,Rpn11 block,Rin1-Abl PPI inh,ABHD5-PLIN5 conf,HNF4 split-luc
COc1cc(CNCCc2c[nH]c3ccccc23)ccc1OCc1ccc(F)cc1,.,33*,4,2,0,14,-1
CCc1ccc(C2C(C#N)=C(N)SC(N)=C2C#N)cc1,.,-13,6,.,-12,.,.
CCOc1ccc(C(=O)NCC(=O)OC(C)C(=O)NCc2ccco2)cc1OCC (stereo unspecified),.,5,-3,5,-2,.,.
COc1ccc2c3c(n(C)c2c1)[C@H](CO)NCC31CCN(Cc2ccc(F)cc2)CC1,0,.,.,.,.,.,.
CN(C)C(=O)CCc1nc2sc3c(c2c(=O)[nH]1)CCCC3,.,4,-7,-2,-2,.,.
CO[C@@H]1CN(C)C(=O)c2ccc(NS(=O)(=O)c3ccc(C)cc3)cc2OC[C@@H](C)N(C(=O)NC(C)C)C[C@H]1C,0,.,.,.,.,.,.
COC(=O)C1C=CC(OC2OC(COC(C)=O)C(OC(C)=O)C(OC(C)=O)C2OC(C)=O)n2c(=O)n(-c3ccccc3)c(=O)n21 (stereo unspecified),1,26*,4,-6,4,18,72*
COc1ccc(C(=O)c2sc3nc(C)cc(-c4cccs4)c3c2N)cc1,?,-7,-5,30,0,.,.
O=C(Nc1nnc(C2CC2)s1)C1Cc2ccccc2CN1C(=O)c1ccco1 (stereo unspecified),0,5,11,5,1,.,.
COc1cccc(-c2ccc3n(c2=O)C[C@@H]2[C@@H](CO)[C@H](C(=O)NCCN4CCCCC4)N(C)[C@H]32)c1,1,.,.,.,.,.,.
CCCC(=O)Nc1ccc2c(c1)C(=O)N(C)[C@@H]1CC[C@@H](CC(=O)NCC(F)(F)F)O[C@H]1CO2,0,.,.,.,.,.,.
O=C1NC(=S)S/C1=C/c1ccc(N2CCOCC2)o1,.,44*,3,.,1,42*,106*
O=C(/C=C/c1cn(-c2ccccc2)nc1-c1cccs1)NCCN1CCOCC1,0,32*,-7,-6,-1,11,6
Clc1cccc2c1Sc1ccccc1CC2N1CCNCC1 (stereo unspecified),0,31*,-8,-8,0,21,1
Oc1ccccc1CNc1cnc2ccccc2c1,.,-12,4,-12,4,.,.
CCN(Cc1ccncc1)Cc1ccc(OC)cc1OC,0,26*,-1,0,1,-1,8
CC1=Nc2ccccc2/C1=C/c1nc(-c2ccc(C)s2)oc1O,0,14,12,.,1,.,.
COc1ccc(CN(C)C[C@H]2OCCCC[C@@H](C)Oc3ccc(NS(=O)(=O)c4cccs4)cc3C(=O)N([C@@H](C)CO)C[C@H]2C)cc1,0,.,.,.,.,.,.
CNC(=S)N(CCc1c(C)[nH]c2ccc(C)cc12)Cc1ccco1,0,31*,12,30,0,2,-6
COC(=O)CN1C(=O)N/C(=C/c2ccc(C)o2)C1=O,0,25*,-1,-12,-2,14,49*
CCOc1cc(/C=C2\COc3ccccc3C2=O)ccc1OCC(=O)N(C)C,0,61*,1,0,0,77*,69*
C[C@H](CO)N1C[C@H](C)[C@H](CN(C)S(=O)(=O)c2cccs2)OCCCC[C@H](C)Oc2ccc(NC(=O)Nc3cccc4ccccc34)cc2C1=O,-1,.,.,.,.,.,.
COc1cc2c(cc1OC)CN(CC(=O)Nc1ccc(S(=O)(=O)N3CCCC3)cc1)CC2,0,3,4,2,2,.,.
CC1=NNC(=O)/C1=C\c1cn(-c2ccccc2)nc1-c1ccccc1,2,74*,0,1,0,99*,101*
CC(=O)Nc1cccc2c1O[C@H](CN(C)C(C)=O)[C@H](C)CN(C)C2=O,1,.,.,.,.,.,.
SMILES,XiGFP reactiv,ABHD5 PLIN5 PPI,NadD block,Rpn11 block,Rin1-Abl PPI inh,ABHD5-PLIN5 conf,HNF4 split-luc
Cc1ccc2nc3cc([N+](=O)[O-])cc([N+](=O)[O-])c3cc2c1,1,39*,-4,3,-3,89*,47*
COc1cc(/C=C2\COC/C(=C\c3ccc(O)c(OC)c3)C2=O)ccc1O,0,54*,1,15,4,90*,84*
C#CCOCCOCCOCCNc1nc(N2CCN(C(=O)CCCCCCCCCCNC(=O)[C@@H](CCC(=O)O)n3cc(CCCCCN)nn3)CC2)nc(N2CCN(C(=O)CCCCCCCCCCNC(=O)[C@@H](CCC(=O)O)n3cc(CCCCCN)nn3)CC2)n1,0,14,9,-13,5,.,.
COCC(=O)N(C)C[C@H]1Oc2cc(C#CC3CCCC3)ccc2S(=O)(=O)N([C@H](C)CO)C[C@H]1C,-1,.,.,.,.,.,.
CC(C)(C)[S@@](=O)N1Cc2cc(C(=O)N3CCOCC3)nc(-c3cccc(C4=CCCC4)c3)c2[C@H]1CCO,0,.,.,.,.,.,.
COc1cc(/C=C2/C(=O)NN(c3ccc(C)c(Cl)c3)C2=O)cc([N+](=O)[O-])c1O,0,-2,7,6,-1,.,.
Cc1nc([N+](=O)[O-])c(Br)n1Cc1ccc(Cl)c(Cl)c1,2,24*,-2,-8,3,35*,38*
Cn1c(O)c(C2=c3ccccc3=NC2=O)[nH]c1=S,0,0,2,4,-6,.,.
COc1ccc2c3c([nH]c2c1)[C@@H](CO)N(Cc1nccs1)CC31CCN(Cc2cncnc2)CC1,0,.,.,.,.,.,.
Cc1ccc(S(=O)(=O)N(C)C[C@@H]2Oc3ccc(NC(=O)Cc4cn(C)c5ccccc45)cc3C(=O)N([C@@H](C)CO)C[C@H]2C)cc1,0,.,.,.,.,.,.
CC(C)C[C@H]1CN([C@@H](CC(C)C)CN2CCCC2CN2C(=S)NC[C@@H]2Cc2ccc(O)cc2)C(=S)N1CC1CCCCC1 (stereo partly specified),0,-8,29,-2,-1,.,.
CSc1ccc2c(c1)C(N1CCN(C)CC1)Cc1ccc(F)cc1S2 (stereo unspecified),0,26*,0,-12,4,18,3
CC1=CC(C)(C)Nc2ccc(OC(=O)CN3C(=O)c4ccccc4C3=O)cc21,2,66*,-1,-4,1,86*,79*
CC(=O)Nc1ccc2c(c1)Cc1cc(N3C(=O)C=CC3=O)ccc1-2,0,35*,4,-1,-2,45*,104*
CCOC(=O)COc1ccc(/C=C/[N+](=O)[O-])c(OCC(=O)OCC)c1,.,28*,1,3,0,62*,95*
CC(C)(C)OC(=O)NCc1ccc(NC(=O)c2nc[nH]c2C(=O)NCCCNC(=O)c2[nH]cnc2C(=O)Nc2ccc(CNC(=O)OC(C)(C)C)cc2)cc1,.,0,17,2,-1,.,.
Cc1cc(C(=O)O)ccc1-c1ccc(/C=C2\NC(=O)N(Cc3ccccc3Cl)C2=O)o1,.,-1,21,2,-2,.,.
